Laboratory results taken from ChEMBL document CHEMBL4765459, “Synthesis and bioactivity of phenyl substituted furan and oxazole carboxylic acid derivatives as potential PDE4 inhibitors” (Eur J Med Chem, 2020).

Key:
[1] = molecular target: T1, 3',5'-cyclic-AMP phosphodiesterase 4B (Homo sapiens, UniProt Q07343); experiment: Inhibition of human U-937 cells derived PDE4B using [3H] cAMP as substrate measured after 30 mins
Procedure, shortened: (§1)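 Enzyme from human monocyte-derived U937 cells, stored at −20 °C and diluted in triple-distilled water containing BSA. Substrate was [3H]cAMP (300,000 dpm/assay) in 100 mmol/L Tris-HCl pH 8.0 with 5 mmol/L EGTA. Compound added in DMSO. Incubation 30 min at 30 °C. Duplicates run at several compound concentrations.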

[2] = molecular target: T1, 3',5'-cyclic-AMP phosphodiesterase 4B; experiment: Inhibition of PDE4B in human PBMC assessed as reduction in LPS-induced TNFalpha release preincubated for 30 mins followed by LPS stimulation and measured after 18 hrs by TR-FRET assay
Procedure, shortened: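 Human PBMCs from buffy coats, blood first diluted 1:1 with saline, isolated on Lymphoprep. Compound pre-incubation 30 min, then LPS stimulation for 18 h. IC50 reported.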

[3] = species: Homo sapiens; experiment: Selectivity ratio of IC50 for inhibition of human U937 cells derived PDE4D to inhibition of human U937 cells derived PDE4B
[4] = molecular target: 3',5'-cyclic-AMP phosphodiesterase 4D (Homo sapiens, UniProt Q08499); experiment: Inhibition of human U-937 cells derived PDE4D using [3H] cAMP as substrate measured after 30 mins; procedure, shortened: as §1
[5] = tested on: Mus musculus; experiment: Antiinflammatory activity in LPS induced Swiss albino mouse model of sepsis assessed as inhibition of TNFalpha production at 10 mg/kg, po preincubated for 30 mins followed by LPS stimulation and measured after 90 mins by ELISA relative to control; assay type: functional; conditions: 2 h, time 120 min
Procedure, shortened: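 Female Swiss albino mice, weight-matched, n = 6 per group, fasted 20 h with water available. Oral dosing in 0.5% Tween 80 / 0.25% sodium carboxymethylcellulose, with vehicle-only controls. 500 µg E. coli LPS (B4) in phosphate buffer given i.p. 30 min later. Retro-orbital bleed 90 min after LPS. Serum spun 4000 rpm for 20 min, held at 4 °C overnight, then TNF-α measured by mouse ELISA kit.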

[6] = tested on: Rattus norvegicus; experiment: Antiinflammatory activity in LPS induced Sprague-Dawley rat model of asthma and COPD assessed as inhibition of neutrophilia at 10 mg/kg, po preincubated for 30 mins followed by LPS stimulation and measured after 6 hrs relative to control; assay type: functional; conditions: time 6.5 hrs
Procedure, shortened: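 Male Sprague Dawley rats, acclimatized one week and randomized by body weight, n = 6 per group. Compound given orally, suspended in 0.25% sodium carboxymethylcellulose, half an hour before LPS exposure. Bronchoalveolar lavage done 6 h after LPS. Total cell count and differential leukocyte count compared with control.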

3',5'-cyclic-AMP phosphodiesterase 4D, sequence (Q08499 whole entry): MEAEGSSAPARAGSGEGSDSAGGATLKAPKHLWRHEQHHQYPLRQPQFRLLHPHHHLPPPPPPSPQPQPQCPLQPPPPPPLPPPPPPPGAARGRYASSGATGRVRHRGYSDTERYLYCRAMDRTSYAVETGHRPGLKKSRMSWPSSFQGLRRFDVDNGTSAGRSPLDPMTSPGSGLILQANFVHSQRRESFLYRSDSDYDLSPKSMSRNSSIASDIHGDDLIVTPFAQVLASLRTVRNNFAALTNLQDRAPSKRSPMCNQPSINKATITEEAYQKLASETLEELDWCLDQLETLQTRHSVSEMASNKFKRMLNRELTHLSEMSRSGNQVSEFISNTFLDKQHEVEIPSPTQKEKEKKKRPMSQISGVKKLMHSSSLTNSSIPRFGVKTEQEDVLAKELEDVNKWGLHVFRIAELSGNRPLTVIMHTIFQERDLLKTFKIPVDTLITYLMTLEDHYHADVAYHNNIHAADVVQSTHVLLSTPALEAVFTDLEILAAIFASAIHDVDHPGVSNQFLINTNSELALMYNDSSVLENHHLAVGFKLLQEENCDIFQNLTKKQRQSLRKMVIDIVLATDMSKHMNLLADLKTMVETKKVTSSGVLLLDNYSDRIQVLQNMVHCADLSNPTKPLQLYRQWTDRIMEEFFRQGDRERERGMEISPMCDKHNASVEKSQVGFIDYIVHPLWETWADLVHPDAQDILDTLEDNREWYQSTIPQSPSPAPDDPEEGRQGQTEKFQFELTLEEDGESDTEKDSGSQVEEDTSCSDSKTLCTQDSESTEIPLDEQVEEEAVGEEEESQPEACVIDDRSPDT
T1 sequence (Q07343 whole entry): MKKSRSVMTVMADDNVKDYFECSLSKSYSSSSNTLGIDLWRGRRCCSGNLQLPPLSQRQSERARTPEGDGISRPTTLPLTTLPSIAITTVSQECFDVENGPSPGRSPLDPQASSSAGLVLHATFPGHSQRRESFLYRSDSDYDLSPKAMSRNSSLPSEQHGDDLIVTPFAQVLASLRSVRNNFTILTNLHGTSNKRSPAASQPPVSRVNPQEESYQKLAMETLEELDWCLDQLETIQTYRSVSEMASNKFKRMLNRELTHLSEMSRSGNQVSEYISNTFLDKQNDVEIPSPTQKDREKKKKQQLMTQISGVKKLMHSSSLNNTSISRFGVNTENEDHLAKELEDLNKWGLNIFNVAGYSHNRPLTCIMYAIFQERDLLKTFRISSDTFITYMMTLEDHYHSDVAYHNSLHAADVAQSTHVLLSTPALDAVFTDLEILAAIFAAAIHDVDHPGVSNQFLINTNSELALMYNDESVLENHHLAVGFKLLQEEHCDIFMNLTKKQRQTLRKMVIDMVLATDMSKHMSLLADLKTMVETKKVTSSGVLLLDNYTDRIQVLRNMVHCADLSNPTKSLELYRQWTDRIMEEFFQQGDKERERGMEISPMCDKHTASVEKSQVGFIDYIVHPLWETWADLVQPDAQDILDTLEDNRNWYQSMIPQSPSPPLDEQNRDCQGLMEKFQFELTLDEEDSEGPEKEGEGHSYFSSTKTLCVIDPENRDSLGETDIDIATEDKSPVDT

N#C/N=C1/SCCN1C(=O)c1ccc(-c2ccccc2Cl)o1
IC50 [1]: 62.8 µM | IC50 [2]: 123 µM

COc1ccc(-c2ccc(CN3CCS/C3=N/C#N)o2)cc1
Ratio IC50 [3]: 3.42 | IC50 [1]: 9.6 µM | IC50 [4]: 32.8 µM | inhibition in vivo at 10 mg/kg [5]: 31.2% | inhibition in vivo at 10 mg/kg [6]: 28.7% | IC50 [2]: 36.8 µM

N#C/N=C1/SCCN1C(=O)c1ccc(-c2cccc(F)c2)o1
IC50 [1]: 37.8 µM | IC50 [2]: 72.6 µM

N#C/N=C1/SCCN1C(=O)c1ccc(-c2ccc(F)cc2)o1
Ratio IC50 [3]: 4.93 | IC50 [1]: 11.3 µM | IC50 [4]: 55.7 µM | IC50 [2]: 29.8 µM

N#C/N=C1/SCCN1Cc1ccc(-c2ccc(F)cc2)o1
Ratio IC50 [3]: 5.85 | IC50 [1]: 18.9 µM | IC50 [4]: 111 µM | IC50 [2]: 45.8 µM

N#C/N=C1/SCCN1C(=O)c1coc(-c2ccccc2)n1
IC50 [1]: 71.2 µM | IC50 [2]: 142 µM

N#C/N=C1/SCCN1C(=O)c1coc(-c2ccccc2Cl)n1
IC50 [1]: 40.3 µM | IC50 [2]: 101 µM

N#C/N=C1/SCCN1Cc1ccc(-c2ccccc2Cl)o1
IC50 [1]: 102 µM | IC50 [2]: 149 µM

N#C/N=C1/SCCN1Cc1ccc(-c2ccc(Br)cc2)o1
IC50 [1]: 52.7 µM | IC50 [2]: 156 µM

N#C/N=C1/SCCN1C(=O)c1coc(-c2c(F)cccc2F)n1
Ratio IC50 [3]: 6.06 | IC50 [1]: 16.3 µM | IC50 [4]: 98.7 µM | IC50 [2]: 49.3 µM

N#C/N=C1/SCCN1C(=O)c1ccc(-c2ccccc2)o1
IC50 [1]: 111 µM | IC50 [2]: 170 µM

Cc1ccc(-c2nc(C(=O)N3CCS/C3=N/C#N)co2)cc1
Ratio IC50 [3]: 7.27 | IC50 [1]: 9.2 µM | IC50 [4]: 66.9 µM | IC50 [2]: 35.2 µM

N#C/N=C1/SCCN1C(=O)c1ccc(-c2cccc(Cl)c2)o1
Ratio IC50 [3]: 3.39 | IC50 [1]: 29.4 µM | IC50 [4]: 99.8 µM | IC50 [2]: 74.3 µM

COc1ccc(C2CNC(=O)C2)cc1OC1CCCC1 (stereo not drawn) [ROLIPRAM]
inhibition in vivo at 10 mg/kg [5]: 45.3% | inhibition in vivo at 10 mg/kg [6]: 36.8%

Cc1ccc(-c2ccc(C(=O)N3CCS/C3=N/C#N)o2)cc1
Ratio IC50 [3]: 4.34 | IC50 [1]: 12.5 µM | IC50 [4]: 54.3 µM | IC50 [2]: 41.3 µM

N#C/N=C1/SCCN1C(=O)c1coc(-c2ccccc2F)n1
IC50 [1]: 52.8 µM | IC50 [2]: 92.8 µM

N#C/N=C1/SCCN1C(=O)c1coc(-c2cccc(F)c2)n1
IC50 [1]: 27.6 µM | IC50 [2]: 64.3 µM

N#C/N=C1/SCCN1Cc1ccc(-c2c(F)cccc2F)o1
Ratio IC50 [3]: 3.49 | IC50 [1]: 45.7 µM | IC50 [4]: 160 µM | IC50 [2]: 82.3 µM

Cc1ccc(-c2ccc(CN3CCS/C3=N/C#N)o2)cc1
Ratio IC50 [3]: 6.04 | IC50 [1]: 20.1 µM | IC50 [4]: 121 µM | IC50 [2]: 53.9 µM

N#C/N=C1/SCCN1Cc1ccc(-c2cccc(Cl)c2)o1
IC50 [1]: 62.8 µM | IC50 [2]: 89.7 µM

COc1ccc(-c2ccc(C(=O)N3CCS/C3=N/C#N)o2)cc1
Ratio IC50 [3]: 6.68 | IC50 [1]: 2.8 µM | IC50 [4]: 18.7 µM | inhibition in vivo at 10 mg/kg [5]: 40.5% | inhibition in vivo at 10 mg/kg [6]: 33.8% | IC50 [2]: 15.3 µM

N#C/N=C1/SCCN1C(=O)c1coc(-c2ccc(Cl)cc2)n1
Ratio IC50 [3]: 7.44 | IC50 [1]: 3.6 µM | IC50 [4]: 26.8 µM | IC50 [2]: 27.2 µM

N#C/N=C1/SCCN1C(=O)c1coc(-c2ccc(F)cc2)n1
Ratio IC50 [3]: 6.75 | IC50 [1]: 6.8 µM | IC50 [4]: 45.9 µM | IC50 [2]: 22.1 µM

N#C/N=C1/SCCN1Cc1ccc(-c2ccc(Cl)cc2)o1
Ratio IC50 [3]: 3.71 | IC50 [1]: 15.7 µM | IC50 [4]: 58.3 µM | IC50 [2]: 44.2 µM

N#C/N=C1/SCCN1Cc1ccc(-c2cccc(F)c2)o1
IC50 [1]: 59.7 µM | IC50 [2]: 89.5 µM

N#C/N=C1/SCCN1C(=O)c1ccc(-c2ccc(Cl)cc2)o1
Ratio IC50 [3]: 4 | IC50 [1]: 6.6 µM | IC50 [4]: 26.4 µM | IC50 [2]: 35.6 µM

N#C/N=C1/SCCN1C(=O)c1coc(-c2ccc(Br)cc2)n1
IC50 [1]: 46.7 µM | IC50 [2]: 131 µM

N#C/N=C1/SCCN1C(=O)c1ccc(-c2c(F)cccc2F)o1
Ratio IC50 [3]: 4.01 | IC50 [1]: 22.1 µM | IC50 [4]: 88.6 µM | IC50 [2]: 60.1 µM

COc1ccc(-c2nc(C(=O)N3CCS/C3=N/C#N)co2)cc1
Ratio IC50 [3]: 11.2 | IC50 [1]: 1.4 µM | IC50 [4]: 15.7 µM | inhibition in vivo at 10 mg/kg [5]: 52.6% | inhibition in vivo at 10 mg/kg [6]: 42.1% | IC50 [2]: 11.8 µM

N#C/N=C1/SCCN1C(=O)c1coc(-c2cccc(Cl)c2)n1
Ratio IC50 [3]: 5.66 | IC50 [1]: 18.1 µM | IC50 [4]: 102 µM | IC50 [2]: 62.5 µM

N#C/N=C1/SCCN1C(=O)c1ccc(-c2ccccc2F)o1
IC50 [1]: 62.4 µM | IC50 [2]: 110 µM

N#C/N=C1/SCCN1C(=O)c1ccc(-c2ccc(Br)cc2)o1
IC50 [1]: 49.6 µM | IC50 [2]: 139 µM

N#C/N=C1/SCCN1Cc1ccc(-c2ccccc2F)o1
IC50 [1]: 85.6 µM | IC50 [2]: 121 µM

N#C/N=C1/SCCN1Cc1ccc(-c2ccccc2)o1
IC50 [1]: 162 µM | IC50 [2]: 199 µM
